The values that follow come from ChEMBL document CHEMBL1138363, “N,N'-dihydroxyamidines: a new prodrug principle to improve the oral bioavailability of amidines” (J Med Chem, 2007).

Settings in all cases: in vivo
Data set [1] has as its system Sus scrofa. The experiment in a line: Plasma concentration in pig at 10 mg/kg, po. Type of data set: ADME, organism-based. Further details: dose 10 mg/kg, route oral. The procedure, abridged:
(§1)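 Prodrug given orally to three pigs at 10 mg/kg body weight. Heparinized blood samples were centrifuged at 1500g for 10 min at 4 °C, stored at -80 °C and worked up by solid-phase extraction. Some samples were pretreated with β-glucuronidase/sulfatase. Benzamidine and benzamidoxime were measured in plasma by HPLC. Pharmacokinetic parameters were estimated for each pig from the plasma concentration-time curves.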

Data set [2] is described as follows: Tmax in po dosed pig. In kind it is ADME, organism-based, Sus scrofa. An outline of the steps: as §1
Data set [3] in a line: Cmax in po dosed pig. Type of data set: ADME, organism-based, Sus scrofa. Details: route oral. An outline of the steps: as §1
Data set [4] is described as follows: Half life in po dosed pig. Type of data set: ADME, organism-based, Sus scrofa. An outline of the steps: as §1
Data set [5] in a line: Mean resident time in po dosed pig. In kind it is ADME, organism-based, Sus scrofa. An outline of the steps: as §1
The subject of data set [6] is Sus scrofa. The experiment in a line: AUC in po dosed pig. In kind it is ADME, organism-based, Plasma. An outline of the steps:
as §1

Data set [7] deals with Sus scrofa. The experiment in a line: Volume of distribution in po dosed pig. In kind it is ADME, organism-based. The procedure, abridged: as §1
In data set [8] the test system is Sus scrofa. Put plainly: Clearance in po dosed pig. In kind it is ADME, organism-based. An outline of the steps:
as §1

Data set [9] can be described thus: Oral bioavailability in pig. Type of data set: ADME, organism-based, Sus scrofa. The procedure, abridged:
as §1

`NC(=NO)c1ccccc1` [BENZAMIDOXIME] yielded a concentration in data set [1] of 0.4 µM.
The Tmax is the time at which the peak concentration occurs. The term Cmax denotes the maximum level reached in the sampled fluid or tissue. A word on the half-life: it is the time in which the quantity being followed falls by half. A higher half-life goes with slow decline. By MRT is commonly meant a mean duration of stay, worked out from the concentration-time curve. For orientation: AUC means concentration integrated over time. Broadly, the bioavailability is dose-corrected exposure relative to a reference, in per cent. Read a low bioavailability as little systemic uptake. `N=C(N)c1ccccc1` [BENZAMIDINE] came in with a concentration in data set [1] of 13.7 µM. Moreover, the time of peak concentration (Tmax) in data set [2] was 2 h. In data set [3], this compound had a Cmax of 13.7 µM. In data set [4], this compound had a half-life of 3.7 h. In data set [5], this compound gave an MRT of 6.16 h. The AUC in data set [6] was 98.7 µM·h. For the same compound, the Vd in [7] was 7.91 L/kg. Moreover, the CL in [8] worked out at 30 mL/min/kg. The compound also had a bioavailability in [9] of 91%.
